Experimental data from ChEMBL document CHEMBL4376818, “Discovery of Novel Pyrazolo-pyridone DCN1 Inhibitors Controlling Cullin Neddylation” (J Med Chem, 2019).
Converted amounts (≈) assume the structure as drawn. The source made the active and inactive calls. The calls are words filed in the database; no cut-off is given here.

Assays:
[1] = target: DCN1-like protein 1/NEDD8-conjugating enzyme Ubc12 (Homo sapiens, UniProt Q96GG9); assay: Inhibition of biotinylated DCN1 (unknown origin) - AlexaFluor488 labelled UBE2M (unknown origin) protein-protein interaction after 1 hr by TR-FRET assay
BJ = assay: Cytotoxicity against human BJ cells assessed as cell growth inhibition after 72 hrs by Celltiter-Glo assay; type: cell-based
Procedure, shortened: (§1)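 Cells were seeded overnight at 37 °C, 5% CO2, at densities validated for logarithmic growth (BJ 1000 cells/well, HCC95 600 cells/well), then treated with ten 3-fold serial dilutions from DMSO stocks for 72 h. […] Fit on a semi-log plot; ≥3 technical and 2 biological replicates.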

HCC95 [2] = assay: Cytotoxicity against human HCC95 cells overexpressing DCN1 assessed as cell growth inhibition after 72 hrs by Celltiter-Glo assay; type: cell-based; conditions: HCC95, 72 h; procedure, shortened: as §1
HCC95 [3] = assay: Induction of ROS generation in human HCC95 cells at 30 uM after 5 hrs by H2DCFDA dye based fluorescence assay; type: functional, cell-based
Procedure, shortened: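 HCC95 cells were seeded at 25,000 cells/well and incubated overnight. They were PBS-washed, loaded with DCFDA for 45 min at 37 °C in the dark, washed twice, then exposed to compound in buffer for 5 h at 37 °C in the dark. Fluorescence was read at Ex/Em 485/535 nm.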

[4] = Kinetic aqueous solubility of compound at pH 7.4; type: physicochemical; conditions: buffer, read-out: Kinetic_solubility
Procedure, shortened: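 Kinetic aqueous solubility was measured in pH 7.4 buffer. Values are reported as means ± standard deviation from at least one independent experiment run in triplicate.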

[5] = Half life in mouse microsomes at 0.8 uM; type: ADME, Microsome
Procedure, shortened: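 Oxidative metabolic stability in murine liver microsomes, drug at 0.8 µM. Half-life is reported as mean ± SD from at least one independent experiment run in triplicate.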

[6] = target: T1, DCN1-like protein 5 (Homo sapiens) (UniProt Q9BTE7); assay: Inhibition of DCN5 (unknown origin) assessed as decrease in DCN1-stimulated NEDD8 transfer from UBE2M to CUL2 at 60 uM after 10 sec by pulse-chase assay
T1 sequence (whole entry): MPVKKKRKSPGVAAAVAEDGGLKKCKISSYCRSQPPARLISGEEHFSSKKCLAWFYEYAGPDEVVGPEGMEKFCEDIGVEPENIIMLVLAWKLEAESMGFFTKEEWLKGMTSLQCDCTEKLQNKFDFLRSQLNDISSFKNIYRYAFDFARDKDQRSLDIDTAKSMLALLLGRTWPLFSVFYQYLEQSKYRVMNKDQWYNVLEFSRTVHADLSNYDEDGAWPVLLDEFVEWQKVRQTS

[7] = target: DCN1-like protein 2 (Homo sapiens) (UniProt Q6PH85); assay: Inhibition of DCN2 (unknown origin) assessed as decrease in DCN1-stimulated NEDD8 transfer from UBE2M to CUL2 at 10 uM after 10 sec by pulse-chase assay
[8] = target: T2, DCN1-like protein 3 (Homo sapiens) (UniProt Q8IWE4); assay: Inhibition of DCN3 (unknown origin) assessed as decrease in DCN1-stimulated NEDD8 transfer from UBE2M to CUL2 at 120 uM after 10 sec by pulse-chase assay
T2 sequence (whole entry): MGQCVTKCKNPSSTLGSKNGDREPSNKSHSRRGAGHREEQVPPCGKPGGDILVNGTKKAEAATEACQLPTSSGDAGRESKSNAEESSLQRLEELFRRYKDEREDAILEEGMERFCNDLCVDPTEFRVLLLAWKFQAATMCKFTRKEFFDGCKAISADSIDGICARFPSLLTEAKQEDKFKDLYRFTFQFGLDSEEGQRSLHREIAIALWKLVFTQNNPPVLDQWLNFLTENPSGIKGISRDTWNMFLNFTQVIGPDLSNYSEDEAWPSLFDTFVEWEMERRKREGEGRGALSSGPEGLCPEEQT

[9] = target: T3, DCN1-like protein 4 (Homo sapiens) (UniProt Q92564); assay: Inhibition of DCN4 (unknown origin) assessed as decrease in DCN1-stimulated NEDD8 transfer from UBE2M to CUL2 at 60 uM after 10 sec by pulse-chase assay
T3 sequence (whole entry): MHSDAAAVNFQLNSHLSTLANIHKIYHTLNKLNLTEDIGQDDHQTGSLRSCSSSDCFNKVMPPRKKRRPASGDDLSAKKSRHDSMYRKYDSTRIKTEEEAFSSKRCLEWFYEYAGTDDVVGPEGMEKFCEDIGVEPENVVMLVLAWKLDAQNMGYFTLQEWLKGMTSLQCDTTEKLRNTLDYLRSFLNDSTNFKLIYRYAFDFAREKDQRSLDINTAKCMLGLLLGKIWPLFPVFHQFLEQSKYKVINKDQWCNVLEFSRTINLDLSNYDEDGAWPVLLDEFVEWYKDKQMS

Chain of DCN1-like protein 1/NEDD8-conjugating enzyme Ubc12 (Q96GG9 whole entry): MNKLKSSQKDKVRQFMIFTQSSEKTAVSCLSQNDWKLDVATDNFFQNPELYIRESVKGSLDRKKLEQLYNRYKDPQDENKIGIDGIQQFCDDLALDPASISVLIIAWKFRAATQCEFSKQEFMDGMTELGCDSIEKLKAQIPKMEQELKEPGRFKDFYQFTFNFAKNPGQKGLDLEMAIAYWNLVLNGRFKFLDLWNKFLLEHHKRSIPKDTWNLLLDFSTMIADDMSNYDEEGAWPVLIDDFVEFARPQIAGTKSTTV
Chain of DCN1-like protein 1/NEDD8-conjugating enzyme Ubc12 (P61081 whole entry, further chain): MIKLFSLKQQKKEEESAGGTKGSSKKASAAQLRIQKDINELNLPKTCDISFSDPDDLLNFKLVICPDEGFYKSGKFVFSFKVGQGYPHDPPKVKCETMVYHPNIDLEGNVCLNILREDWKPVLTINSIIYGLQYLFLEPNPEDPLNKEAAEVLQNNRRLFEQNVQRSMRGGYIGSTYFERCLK
Chain of DCN1-like protein 2 (Homo sapiens) (Q6PH85 whole entry): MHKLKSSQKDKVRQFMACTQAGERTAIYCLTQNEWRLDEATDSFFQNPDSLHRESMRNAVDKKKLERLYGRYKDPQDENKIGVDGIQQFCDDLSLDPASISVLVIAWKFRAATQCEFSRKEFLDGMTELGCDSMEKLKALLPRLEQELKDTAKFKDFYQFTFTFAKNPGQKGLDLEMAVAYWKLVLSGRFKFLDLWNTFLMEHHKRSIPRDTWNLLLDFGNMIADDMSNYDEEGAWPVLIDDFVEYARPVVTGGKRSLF

Structure (SMILES): Cc1cccc(C(=O)N[C@@H]2C(=O)Nc3c(c(C)nn3-c3ccccn3)[C@@H]2c2ccc(F)cc2)c1
- IC50 [1]: > 15 µM

Structure (SMILES): CCN1C(=O)[C@@H](NC(=O)c2cccc(C)c2)[C@@H](c2ccc(F)cc2)c2c(C)nn(C3CCCC3)c21
- IC50 [1]: 0.8 µM

Structure (SMILES): Cc1cccc(C(=O)N[C@@H]2C(=O)Nc3c(c(C)nn3-c3ccccc3)[C@@H]2c2cccc(F)c2)c1
- IC50 [1]: 7.1 µM

Structure (SMILES): Cc1ccc(C(=O)N[C@@H]2C(=O)Nc3c(c(C)nn3-c3ccccc3)[C@@H]2c2ccc(F)cc2)cc1
- IC50 [1]: > 15 µM

Structure (SMILES): Cc1cccc(C(=O)N[C@@H]2C(=O)N(C(C)C)c3c(c(C)nn3-c3ccccc3)[C@@H]2c2ccc(F)cc2)c1
- IC50 [1]: 4.1 µM

Structure (SMILES): Cc1nn(-c2ccccc2)c2c1[C@H](c1ccc(F)cc1)[C@H](NC(=O)c1cccc(I)c1)C(=O)N2
- IC50 [1]: 7.1 µM

Structure (SMILES): Cc1cccc(C(=O)N[C@@H]2C(=O)Nc3c(c(C)nn3Cc3ccccc3)[C@@H]2c2ccc(F)cc2)c1
- IC50 [1]: > 15 µM

Structure (SMILES): Cc1cccc(C(=O)N[C@@H]2C(=O)Nc3c(c(C)nn3-c3ccccc3)[C@@H]2Cc2ccccc2)c1
- IC50 [1]: 3 µM

Structure (SMILES): Cc1cccc(C(=O)N[C@@H]2C(=O)Nc3n[nH]c(C)c3[C@@H]2c2ccc(F)cc2)c1
- IC50 [1]: > 15 µM

Structure (SMILES): CCCN1C(=O)[C@@H](NC(=O)c2cccc(C)c2)[C@@H](c2ccc(F)cc2)c2c1nn(CCC)c2C
- EC50 (BJ): > 25 µM
- EC50 (HCC95 [2]): > 25 µM

Structure (SMILES): Cc1cccc(C(=O)N[C@@H]2C(=O)Nc3c(c(C)nn3-c3ccccc3)[C@@H]2C2CCCCC2)c1
- IC50 [1]: 1.3 µM

Structure (SMILES): Cc1cncc(C(=O)N[C@@H]2C(=O)Nc3c(c(C)nn3-c3ccccc3)[C@@H]2c2ccc(F)cc2)c1
- IC50 [1]: > 15 µM

Structure (SMILES): Cc1cccc(C(=O)N[C@@H]2C(=O)Nc3c(c(C)nn3-c3ccccc3)[C@@H]2c2ccccc2)c1
- IC50 [1]: 4 µM

Structure (SMILES): Cc1cccc(C(=O)N[C@@H]2C(=O)N(C)c3c(c(C)nn3C(C)(C)C)[C@@H]2c2ccc(F)cc2)c1
- IC50 [1]: 2.3 µM

Structure (SMILES): CCC[C@H]1c2c(C)nn(-c3ccccc3)c2NC(=O)[C@H]1NC(=O)c1cccc(C)c1
- IC50 [1]: 3.1 µM

Structure (SMILES): Cc1nn(-c2ccccc2)c2c1[C@H](c1ccc(F)cc1)[C@H](NC(=O)c1ccccc1)C(=O)N2
- IC50 [1]: 13 µM

Structure (SMILES): CC(=O)N1C(=O)[C@@H](NC(=O)c2cccc(C)c2)[C@@H](c2ccc(F)cc2)c2c(C)nn(-c3ccccc3)c21
- IC50 [1]: 5.6 µM

Structure (SMILES): Cc1nn(-c2ccccc2)c2c1[C@H](c1ccc(F)cc1)[C@H](NC(=O)c1cccc(C(C)(C)C)c1)C(=O)N2
- IC50 [1]: > 15 µM

Structure (SMILES): Cc1cccc(C(=O)N[C@@H]2C(=O)Nc3c(c(C)nn3-c3ccccc3)[C@@H]2c2ccc(F)nc2)c1
- IC50 [1]: 3.5 µM

Structure (SMILES): CCOC1=Nc2c(c(C)nn2-c2ccccc2)[C@H](c2ccc(F)cc2)[C@@H]1NC(=O)c1cccc(C)c1
- EC50 (BJ): > 25 µM
- EC50 (HCC95 [2]): > 25 µM

Structure (SMILES): Cc1ccccc1C(=O)N[C@@H]1C(=O)Nc2c(c(C)nn2-c2ccccc2)[C@@H]1c1ccc(F)cc1
- IC50 [1]: > 15 µM

Structure (SMILES): Cc1cccc(C(=O)N[C@@H]2C(=O)Nc3c(c(C)nn3C3CC3)[C@@H]2c2ccc(F)cc2)c1
- IC50 [1]: 2 µM

Structure (SMILES): Cc1cccc(C(=O)N[C@@H]2C(=O)Nc3c(c(C)nn3-c3ccccc3)[C@@H]2c2cccnc2)c1
- IC50 [1]: > 15 µM

Structure (SMILES): CC(=O)CN1C(=O)[C@@H](NC(=O)c2cccc(C)c2)[C@@H](c2ccc(F)cc2)c2c(C)nn(-c3ccccc3)c21
- IC50 [1]: 7.1 µM

Structure (SMILES): Cc1nn(-c2ccccc2)c2c1[C@H](c1ccc(F)cc1)[C@H](NC(=O)c1ccc(Cl)c(Cl)c1)C(=O)N2
- IC50 [1]: > 15 µM

Structure (SMILES): CCCn1nc(C)c2c1NC(=O)[C@@H](NC(=O)c1cccc(C)c1)[C@H]2c1ccc(F)cc1
- IC50 [1]: 1.2 µM

Structure (SMILES): Cc1cccc(C(=O)N[C@@H]2C(=O)Nc3c(c(C)nn3C(C)(C)C)[C@@H]2c2ccc(F)cc2)c1
- IC50 [1]: 0.5 µM

Structure (SMILES): CCCCN1CCC(N(Cc2ccccc2)C(=O)Nc2ccc(Cl)c(Cl)c2)CC1
- Activity (HCC95 [3]): inactive

Structure (SMILES): CCCn1nc(C)c2c1N(CC)C(=O)[C@@H](NC(=O)c1cccc(C)c1)[C@H]2c1ccc(F)cc1 (racemic)
- solubility kinetic [4]: 10.9 µM (≈ 4.89 µg/mL)
- half-life at 0.8 µM [5]: < 6 min
- EC50 (BJ): > 25 µM
- EC50 (HCC95 [2]): > 25 µM
- IC50 [1]: 0.2 µM

Structure (SMILES): Cc1cccc(C(=O)N[C@H]2C(=O)Nc3c(c(C)nn3-c3ccccc3)[C@@H]2c2ccc(F)cc2)c1 (racemic)
- EC50 (BJ): > 25 µM
- Activity (HCC95 [3]): inactive
- EC50 (HCC95 [2]): > 25 µM

Structure (SMILES): Cc1cccc(C(=O)N[C@@H]2C(=O)Nc3c(c(C)nn3C3CCCC3)[C@@H]2c2ccc(F)cc2)c1 (racemic)
- solubility kinetic [4]: 17.1 µM (≈ 7.64 µg/mL)
- half-life at 0.8 µM [5]: 30 min
- EC50 (BJ): > 25 µM
- EC50 (HCC95 [2]): > 25 µM
- IC50 [1]: 0.3 µM

Structure (SMILES): Cc1cccc(C(=O)N[C@@H]2C(=O)Nc3c(c(C)nn3-c3ccccc3)[C@@H]2c2ccc(F)cc2)c1 (racemic)
- solubility kinetic [4]: 5.5 µM (≈ 2.5 µg/mL)
- half-life at 0.8 µM [5]: 66 min
- EC50 (BJ): > 25 µM
- EC50 (HCC95 [2]): > 25 µM
- IC50 [1]: 1.4 µM

Structure (SMILES): CCn1nc(C)c2c1NC(=O)[C@@H](NC(=O)c1cccc(C)c1)[C@H]2c1ccc(F)cc1 (racemic)
- solubility kinetic [4]: 92.8 µM (≈ 37.7 µg/mL)
- half-life at 0.8 µM [5]: 36 min
- EC50 (BJ): > 25 µM
- EC50 (HCC95 [2]): > 25 µM

Structure (SMILES): CCN1C(=O)[C@@H](NC(=O)c2cccc(C)c2)[C@@H](c2ccc(F)cc2)c2c(C)nn(C3CC3)c21 (racemic)
- solubility kinetic [4]: 46.1 µM (≈ 20.6 µg/mL)
- half-life at 0.8 µM [5]: < 6 min
- EC50 (BJ): > 25 µM
- EC50 (HCC95 [2]): > 25 µM
- IC50 [1]: 0.2 µM

Structure (SMILES): CCN1C(=O)[C@@H](NC(=O)c2cccc(C)c2)[C@@H](c2ccc(F)cc2)c2c(C)nn(-c3ccccc3)c21 (relative stereo)
- inhibition [6]: inactive
- EC50 (BJ): > 25 µM
- inhibition [7]: Active
- Activity (HCC95 [3]): inactive
- inhibition [8]: inactive
- EC50 (HCC95 [2]): > 25 µM
- inhibition [9]: inactive

Structure (SMILES): Cc1ccc([C@H]2c3c(C)nn(-c4ccccc4)c3NC(=O)[C@H]2NC(=O)c2cccc(C)c2)cc1 (relative stereo)
- solubility kinetic [4]: 1.1 µM (≈ 0.496 µg/mL)
- half-life at 0.8 µM [5]: 18 min
- EC50 (BJ): > 25 µM
- EC50 (HCC95 [2]): > 25 µM
- IC50 [1]: 5.1 µM

Structure (SMILES): CCC(C)n1nc(C)c2c1NC(=O)[C@@H](NC(=O)c1cccc(C)c1)[C@H]2c1ccc(F)cc1 (stereo in doubt; 22a)
- IC50 [1]: 0.7 µM

Structure (SMILES): CCC(C)n1nc(C)c2c1NC(=O)[C@@H](NC(=O)c1cccc(C)c1)[C@H]2c1ccc(F)cc1 (stereo in doubt; 22b)
- IC50 [1]: 0.6 µM
